Source: ChEMBL document CHEMBL2062383, “Synthesis and antibacterial activity of 6-O-(heteroaryl-isoxazolyl)propynyl 2-fluoro ketolides” (2012)
≈ marks a conversion by molar mass, not a printed value. Calls of active or inactive are those of the source. The rule behind the calls is not given here.

Key:
Streptococcus pneumoniae [1] = assay: Antibacterial activity against erythromycin-resistant Streptococcus pneumoniae 205 expressing ermB ribosomal methylase by broth microdilution method; assay type: functional
In short: (§1)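 MIC by broth microdilution, following Clinical and Laboratory Standards Institute guidelines for S. pneumoniae and S. pyogenes.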

Streptococcus pneumoniae [2] = assay: Ratio of clarithromycin MIC to compound MIC for eryhtromycin-susceptible Streptococcus pneumoniae ATCC 49619; assay type: functional
Streptococcus pneumoniae [3] = assay: Antibacterial activity against Streptococcus pneumoniae 210 expressing mefA efflux pump by broth microdilution method; assay type: functional
In short: (§2)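 MIC by broth microdilution following CLSI guidelines for S. pneumoniae and H. influenzae.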

Haemophilus influenzae [4] = assay: Ratio of clarithromycin MIC to compound MIC for Haemophilus influenzae ATCC 43095; assay type: functional
Haemophilus influenzae [5] = assay: Antibacterial activity against Haemophilus influenzae ATCC 43095 infected in po dosed ICR mouse assessed as decrease in bacterial count in lungs administered QD 1 day post-inoculation for 2 days measured after 1 day; assay type: functional, organism-based
In short: (§3)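 Four-week-old male ICR mice were inoculated intratracheally with 5.2×10^6 CFU/mouse. Oral dosing began the day after inoculation, once daily for 2 days. Lung bacterial counts were taken the day after the last dose and are given as mean ± S.E. versus untreated control, with Steel's test.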

Streptococcus pneumoniae [6] = assay: Antibacterial activity against erythromycin-resistant Streptococcus pneumoniae 1101 expressing ermB ribosomal methylase infected in po dosed CBA/JN mouse assessed as decrease in bacterial count in lungs administered QD 1 day post-inoculation for 2 days measured after 1 day; assay type: functional, organism-based
In short: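 Five-week-old male CBA/JN mice were inoculated intranasally with erm(B) S. pneumoniae 1101 at 5.5×10^4 CFU/mouse. Oral dosing once daily started the day after inoculation and continued for 2 days. Lung bacterial counts were taken the day after the last dose. Data are given as mean ± S.E., with Steel's test versus untreated control.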

Haemophilus influenzae [7] = assay: Antibacterial activity against Haemophilus influenzae ATCC 43095 infected in ICR mouse assessed as decrease in bacterial count in lungs at 50 mg/kg, po administered QD 1 day post-inoculation for 2 days measured after 1 day; assay type: functional, organism-based; design: dose 50 mg/kg; in short: as §3
Streptococcus pneumoniae [8] = assay: Antibacterial activity against eryhtromycin-susceptible Streptococcus pneumoniae ATCC 49619 by broth microdilution method; assay type: functional; in short: as §1
Streptococcus pyogenes = assay: Antibacterial activity against erythromycin-resistant Streptococcus pyogenes 1104 expressing ermB ribosomal methylase by broth microdilution method; assay type: functional; in short: as §1
Haemophilus influenzae [9] = assay: Antibacterial activity against Haemophilus influenzae ATCC 43095 by broth microdilution method; assay type: functional; in short: as §2
Streptococcus pneumoniae [10] = assay: Antibacterial activity against erythromycin-resistant Streptococcus pneumoniae 1101 expressing ermB ribosomal methylase by broth microdilution method; assay type: functional; in short: as §1

Structure (SMILES) | MIC (Streptococcus pneumoniae [1]) | Ratio (Streptococcus pneumoniae [2]) | MIC (Streptococcus pneumoniae [3]) | Ratio (Haemophilus influenzae [4]) | Activity (Haemophilus influenzae [5]) | Activity (Streptococcus pneumoniae [6]) | Activity (Haemophilus influenzae [7]) | MIC (Streptococcus pneumoniae [8]) | MIC (Streptococcus pyogenes) | MIC (Haemophilus influenzae [9]) | MIC (Streptococcus pneumoniae [10])
CC[C@H]1OC(=O)[C@@](C)(F)C(=O)[C@H](C)[C@@H](O[C@@H]2O[C@H](C)C[C@H](N(C)C)[C@H]2O)[C@](C)(OCC#Cc2cc(-c3cccnn3)no2)C[C@@H](C)C(=O)[C@H](C)[C@H]2NC(=O)O[C@@]21C | 8 ng/mL (≈ 0.01 µM) | 4 | 0.03 µg/mL (≈ 0.0375 µM) | 2 | Dose-dependent effect | Dose-dependent effect | Active | 8 ng/mL (≈ 0.01 µM) | 1 µg/mL (≈ 1.25 µM) | 2 µg/mL (≈ 2.5 µM) | 0.016 µg/mL (≈ 0.02 µM)
CC[C@H]1OC(=O)[C@H](C)[C@@H](O[C@H]2C[C@@](C)(OC)[C@@H](O)[C@H](C)O2)[C@H](C)[C@@H](O[C@@H]2O[C@H](C)C[C@H](N(C)C)[C@H]2O)[C@](C)(O)C[C@@H](C)CN(C)[C@H](C)[C@@H](O)[C@]1(C)O [AZITHROMYCIN] | > 128000 ng/mL | – | 2 µg/mL (≈ 2.67 µM) | – | – | – | – | 60 ng/mL (≈ 0.0801 µM) | > 128 µg/mL | 0.5 µg/mL (≈ 0.668 µM) | –
CC[C@H]1OC(=O)[C@@](C)(F)C(=O)[C@H](C)[C@@H](O[C@@H]2O[C@H](C)C[C@H](N(C)C)[C@H]2O)[C@](C)(OCC#Cc2cc(-c3cnc(N)nc3)no2)C[C@@H](C)C(=O)[C@H](C)[C@H]2NC(=O)O[C@@]21C | 8 ng/mL (≈ 0.00982 µM) | 4 | 0.03 µg/mL (≈ 0.0368 µM) | 2 | Dose-dependent effect | Dose-dependent effect | – | 8 ng/mL (≈ 0.00982 µM) | 0.06 µg/mL (≈ 0.0736 µM) | 2 µg/mL (≈ 2.45 µM) | 0.008 µg/mL (≈ 0.00982 µM)
CC[C@H]1OC(=O)[C@@](C)(F)C(=O)[C@H](C)[C@@H](O[C@@H]2O[C@H](C)C[C@H](N(C)C)[C@H]2O)[C@](C)(OCC#Cc2cc(-c3ncccn3)no2)C[C@@H](C)C(=O)[C@H](C)[C@H]2NC(=O)O[C@@]21C | 8 ng/mL (≈ 0.01 µM) | 4 | 0.03 µg/mL (≈ 0.0375 µM) | 2 | Dose-dependent effect | Dose-dependent effect | – | 8 ng/mL (≈ 0.01 µM) | 2 µg/mL (≈ 2.5 µM) | 2 µg/mL (≈ 2.5 µM) | 0.016 µg/mL (≈ 0.02 µM)
CC[C@H]1OC(=O)[C@H](C)[C@@H](O[C@H]2C[C@@](C)(OC)[C@@H](O)[C@H](C)O2)[C@H](C)[C@@H](O[C@@H]2O[C@H](C)C[C@H](N(C)C)[C@H]2O)[C@](C)(OC)C[C@@H](C)C(=O)[C@H](C)[C@@H](O)[C@]1(C)O [CLARITHROMYCIN] | > 128000 ng/mL | – | 2 µg/mL (≈ 2.67 µM) | – | – | – | – | 30 ng/mL (≈ 0.0401 µM) | > 128 µg/mL | 4 µg/mL (≈ 5.35 µM) | –
